Source: PubChem
DENV2 CPE: inhibitors of DENV2 cytopathic effect; DENV2-infected cells, cytopathic effect rescue, plate reader; CPE inhibition, % at 9.99 µM; actives 1.7% (n = 350,000); in the data active = CPE inhibition above about 20%, passing the limit was not always enough; inconclusive = no clear call, values can overlap the other calls; tested in BHK-21 cells;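 also: 0% = median of neutral control wells and 100% = median of positive control wells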
Statin myotox sup: suppressors of simvastatin-induced myotoxicity in C2C12 myotubes. AID 602340. actives 0.78% (n = 330,000). ATP luminescence, 48 h; scaled: DMSO 0, geranylgeraniol control 100. rescue of ATP level, % at 7.49 µM;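 active = mean ATP rescue above about 67%, or every replicate alone reaching that limit, limit read from the data, passing the limit was not always enough; inconclusive = no clear call, values can overlap the other calls; inactive = mean under the limit and some replicate under it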;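 also: myotubes were challenged with 10 µM simvastatin during compound exposure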
E-sel inducer: induces E-selectin expression in human endothelial cells. AID 686992. P16581. actives 0.37% (n = 260,000). HUVEC E-selectin immunofluorescence imaging; normalized: neutral wells 0, TNF-alpha wells 100. activation, % at 7.58 µM;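 active = mean E-selectin-positive cell signal at least 10% of the positive control, reached in at least 60% of replicates, without over 20% cell loss; inconclusive = no rule given, readout overlaps actives, possibly toxicity-flagged; inactive = the rest, including those meeting only one limit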
Target sequence (P16581 whole entry, looked up): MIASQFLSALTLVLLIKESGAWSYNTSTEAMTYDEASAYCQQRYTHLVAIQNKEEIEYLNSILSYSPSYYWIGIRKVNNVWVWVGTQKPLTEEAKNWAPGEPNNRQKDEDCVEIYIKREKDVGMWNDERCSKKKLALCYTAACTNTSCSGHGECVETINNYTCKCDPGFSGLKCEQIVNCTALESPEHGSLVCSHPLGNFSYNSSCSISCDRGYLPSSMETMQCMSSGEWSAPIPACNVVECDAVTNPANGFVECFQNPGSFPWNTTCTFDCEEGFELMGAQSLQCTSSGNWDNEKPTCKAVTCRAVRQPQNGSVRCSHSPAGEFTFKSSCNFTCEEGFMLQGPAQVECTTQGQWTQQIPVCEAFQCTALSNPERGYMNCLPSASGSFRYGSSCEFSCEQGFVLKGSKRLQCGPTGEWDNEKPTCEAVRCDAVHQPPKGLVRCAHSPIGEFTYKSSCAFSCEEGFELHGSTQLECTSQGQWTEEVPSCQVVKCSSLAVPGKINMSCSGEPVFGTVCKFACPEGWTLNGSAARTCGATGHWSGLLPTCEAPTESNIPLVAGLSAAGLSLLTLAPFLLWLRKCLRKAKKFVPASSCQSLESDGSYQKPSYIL
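assay system = HUVEC, human umbilical vein endothelial cells | input = 3,000 HUVEC seeded per well | medium = EGM-2 growth medium on 0.1% gelatin-coated wells | dosing = one compound dose added by pin transfer | signal = immunofluorescence imaging | read-out basis = % PE-positive cells | control set = TNF-alpha, DMSO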
* marks the source's active call; other numbers are inactive results; ! = not confirmed by another sample. Rows were chosen to be rich in hits. Some 2.2% of all compounds tested hit in one or more screens of this group.

For C[C@H](CO)N1C[C@H](C)[C@@H](CN(C)C(=O)C2CC2)Oc2ncc(C#CC3CCCC3)cc2C1=O the results were DENV2 CPE 25*, Statin myotox sup 4 and E-sel inducer -1.
Cc1ccc(S(=O)(=O)Nc2ccc3c(c2)C(=O)N([C@H](C)CO)C[C@@H](C)[C@H](CN(C)C(=O)NC(C)C)OCCCC[C@@H](C)O3)cc1 was read as DENV2 CPE 1 and E-sel inducer 0.
For O=C(C[C@H]1CC[C@H](NS(=O)(=O)c2ccc(F)cc2)[C@@H](CO)O1)NCc1ccc(Cl)c(Cl)c1 the results were DENV2 CPE 4, Statin myotox sup 23 and E-sel inducer -1.
For CCN(CC)CCNC(=O)CNC(=S)N(CCCN1CCOCC1)Cc1cccs1 the results were DENV2 CPE 1, Statin myotox sup 0 and E-sel inducer 0.
Screening CC(C)(C)OC(=O)N1O[C@H]2C=C[C@@H]1C2 returned DENV2 CPE 10 and E-sel inducer 0.
CO[C@@H]1CC[C@@H]2CCOc3c(C#N)cccc3C(=O)N(C)[C@H](C)C(=O)N(C)C[C@@H]1O2 was read as DENV2 CPE -3, Statin myotox sup 0 and E-sel inducer 0.
Screening C[C@@H]1CN([C@H](C)CO)C(=O)c2cc(C#CCN(C)C)cnc2O[C@@H]1CN(C)S(C)(=O)=O returned DENV2 CPE -5, Statin myotox sup 7 and E-sel inducer 0.
`CO[C@@H]1CN(C)C(=O)c2ccc(NC(=O)c3ccccc3F)cc2OC[C@H](C)N(CC2CC2)C[C@H]1C` gave DENV2 CPE -11, Statin myotox sup 3 and E-sel inducer 0.
`CCC(Sc1nc(C)cc(C)n1)C(=O)Nc1cc(C)on1` (configuration not stated) gave DENV2 CPE 4.
Screening CCCc1ccc2oc(C(=O)N(Cc3ccncc3)CC3CCCO3)c(C)c2c1 (configuration not stated) returned DENV2 CPE -6 and Statin myotox sup -1.
`Cc1cccc(NC(=O)C2CCCN(S(=O)(=O)c3cccc4nsnc34)C2)n1` (configuration not stated) gave Statin myotox sup 108*.
For CC(C)NC(=O)Nc1ccc2c(c1)C(=O)N([C@@H](C)CO)C[C@@H](C)[C@@H](CN(C)Cc1ccc(C(F)(F)F)cc1)O2 the results were DENV2 CPE -6, Statin myotox sup -3 and E-sel inducer 59*.
C[C@@H]1CCCCO[C@H](CN(C)C(=O)Nc2ccc3c(c2)OCO3)[C@@H](C)CN([C@H](C)CO)C(=O)c2cc(NC(=O)Nc3ccc(F)cc3)ccc2O1 was read as DENV2 CPE 1 and E-sel inducer 0.
For O=c1c2c3c(sc2nc(NCCOCCO)n1Cc1ccco1)CCCCC3 the results were DENV2 CPE -1 and Statin myotox sup 4.
For C[C@@H]1CN([C@H](C)CO)C(=O)c2cccc(NS(=O)(=O)c3ccc(Cl)cc3)c2O[C@H]1CN(C)Cc1ccccc1 the results were DENV2 CPE 25*, Statin myotox sup 27 and E-sel inducer 0.
`CCCNC(=O)N1C[C@@H]2N[C@H](C1)C2c1ccc(-c2ccccc2C)cc1` (some centres not stated) gave DENV2 CPE 27* and E-sel inducer 0.
`CC(C)C[C@H](NC(=O)c1nc[nH]c1C(=O)NC1CCN(C(=O)OC(C)(C)C)CC1)C(=O)OC(C)(C)C` gave DENV2 CPE 50*, Statin myotox sup 2 and E-sel inducer 0.
`C[C@H](CO)N1C[C@H](C)[C@@H](CN(C)S(=O)(=O)c2ccc(Cl)cc2)Oc2ccc(NC(=O)Nc3ccc4c(c3)OCO4)cc2CC1=O` gave DENV2 CPE 8, Statin myotox sup -90 and E-sel inducer -19.
`CCNC(=O)C[C@H]1CC[C@H]2[C@H](COc3ccc(NC(=O)c4cccc(C(F)(F)F)c4)cc3C(=O)N2C)O1` gave DENV2 CPE inconclusive, Statin myotox sup 1 and E-sel inducer 0.
For N#Cc1cccc(-c2ccc([C@@H]3[C@H](CO)N4CCCCN(C(=O)Nc5ccc(F)cc5)C[C@@H]34)cc2)c1 the results were DENV2 CPE 26* and E-sel inducer 0.
CN1C(=O)c2cc(NC(=O)C3CC3)ccc2OC[C@@H]2O[C@@H](CC(=O)NCc3ccccc3F)CC[C@H]21 was read as DENV2 CPE 12 and E-sel inducer 0.
For COc1ccc(NC(=O)N(C)C[C@H]2Oc3c(NC(=O)c4ccncc4)cccc3C(=O)N([C@@H](C)CO)C[C@@H]2C)cc1 the results were DENV2 CPE 1, Statin myotox sup 10 and E-sel inducer 0.
For C[C@H](NC(=O)C[C@H]1CC[C@H]2[C@H](COc3ccc(NS(=O)(=O)c4ccc(Cl)cc4)cc3C(=O)N2C)O1)c1ccccc1 the results were DENV2 CPE 8, Statin myotox sup -2 and E-sel inducer 128*.
`CCS(=O)(=O)NCC[C@@H]1CC[C@@H](NC(=O)C2CCCC2)[C@@H](CO)O1` gave Statin myotox sup 2 and E-sel inducer -1.
CCCNC(=O)NC[C@@H]1[C@@H](c2ccc(C3=CCCC3)cc2)[C@@H](CO)N1C(=O)CC was read as DENV2 CPE 116*, Statin myotox sup -5 and E-sel inducer 0.
Screening CCC(=O)N[C@H]1CC[C@@H](CC(=O)NCc2ccccc2F)O[C@@H]1CO returned DENV2 CPE 5, Statin myotox sup -9 and E-sel inducer 0.
Screening COCC#Cc1ccc2c(c1)O[C@@H](CN(C)CC1CCOCC1)[C@@H](C)CN([C@@H](C)CO)S2(=O)=O returned DENV2 CPE 4, Statin myotox sup -7 and E-sel inducer 0.
Screening O=C(Cc1ccccc1)N1CC[C@@H]2[C@@H](CO)Nc3ccc(Br)cc3[C@@H]21 returned DENV2 CPE 1, Statin myotox sup 11 and E-sel inducer 3.
`CC(C)NC(=O)N(C)C[C@H]1Oc2ccc(NC(=O)C3CCCCC3)cc2CC(=O)N([C@H](C)CO)C[C@@H]1C` gave DENV2 CPE 17, Statin myotox sup -19 and E-sel inducer 0.
Screening O=C(C[C@H]1CC[C@H]2[C@@H](COC[C@@H](O)CN2C(=O)Nc2ccc(Cl)c(Cl)c2)O1)NCc1ccc(Cl)cc1 returned DENV2 CPE 29*, Statin myotox sup -20 and E-sel inducer 0.
Screening C[C@H](CO)N1C[C@H](C)[C@@H](CN(C)Cc2ccc3c(c2)OCO3)Oc2ccc(NS(=O)(=O)c3cn(C)cn3)cc2CC1=O returned DENV2 CPE 45*, Statin myotox sup 33 and E-sel inducer 0.
Screening CC(=O)Nc1ccc(/C(C)=N/NS(=O)(=O)c2ccc(C)cc2)cc1 returned Statin myotox sup -3.
CO[C@@H]1CN(C)C(=O)c2ccc(NC(=O)C3CCC3)cc2OC[C@H](C)NC[C@@H]1C was read as DENV2 CPE 34*, Statin myotox sup -5 and E-sel inducer 0.
